Data on one compound can be found in ChEMBL document CHEMBL2346587, “Design, synthesis, and evaluation of a water-soluble antofine analogue with high antiproliferative and antitumor activity” (Bioorg Med Chem, 2013).

pIC50: −log10 of the molar value. The source made the active and inactive calls. The calls are words filed in the database; no cut-off is given here.

Data set [1] has as its target TCF4/beta-catenin (Homo sapiens) (UniProt P35222+Q9NQB0). In words: Inhibition of transcription activity of […]/TCF4 (unknown origin) expressed in HEK293 cells after 24 hrs by luciferase reporter gene assay. In kind it is cell-based. The gist of the method: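 HEK293 cells were co-transfected for 24 h with 100 ng TOPflash β-catenin/Tcf reporter and 5 ng pRL-SV40. Graded compound concentrations were then added for 24 h. Firefly activity was read with a dual-luciferase system and normalized to Renilla. Significance was tested against DMSO control.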

In data set [2] the test system is A549. The experiment in a line: Cell cycle arrest in human A549 cells assessed as accumulation at G0/G1 phase at 100 nM after 24 hrs by flow cytometry (reference value: 62.38 %). Format: functional.
Data set [3] deals with T1, ATP-dependent translocase ABCB1 (Homo sapiens, UniProt P08183). In words: Inhibition of P-gp activity in human paclitaxel-resistant A549 cells potentiation of 10 uM paclitaxel-induced cytotoxicity at 0.2 uM by SRB assay. In kind it is cell-based. To be noted: a549, 0.2 µM. The gist of the method:
(§1)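 A549-Pa cells plated at 5 × 10^4 cells/well and co-treated for 48 h with the compound (0–200 nM) plus paclitaxel or gefitinib; growth inhibition by SRB assay. Combination index computed at the 50% inhibition level as CI = D1/(Dx)1 + D2/(Dx)2, comparing combined versus single-agent concentrations.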

The test system of data set [4] is A549. In words: Cell cycle arrest in human A549 cells assessed as accumulation at sub-G1 phase at 400 nM after 24 hrs by flow cytometry (reference value: 1.40 %). In kind it is functional.
The target in data set [5] is T1, ATP-dependent translocase ABCB1. In words: Inhibition of P-gp activity in human paclitaxel-resistant A549 cells potentiation of 2.5 uM gefitinib-induced cytotoxicity at 0.05 uM by SRB assay. The conditions noted are these: a549, 0.05 µM. In kind it is cell-based. The procedure, abridged:
as §1

Data set [6] has as its system A549. The experiment in a line: human A549 cells assessed as morphological changes at 50 to 400 nM after 24 hrs by inverted phase-contrast microscopy.
Data set [7] relates to A549. The experiment in a line: Inhibition of AKT/c-myc signaling in human A549 cells assessed as reduction in CDK4 protein expression at 50 to 400 nM after 24 hrs by Western blot analysis. Format: cell-based. The procedure, abridged: (§2)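 A549 cells plated at 3 × 10^5 per 60 mm dish, grown 24 h, then exposed to a concentration series for 24 h. Lysed in boiling SDS sample buffer with NaF and orthovanadate; protein by BCA; 25–50 µg run on 8–15% SDS-PAGE, transferred to PVDF, blocked in 5% milk/PBST, primary antibodies overnight at 4 °C, secondary 1–2 h, ECL detection.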

A further data set concerns HCT-15. In words: Cytotoxicity against human HCT15 cells after 72 hrs by SRB assay. To be noted: HCT-15, 72 h. Format: functional, cell-based. The gist of the method:
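SRB growth assay: 5 × 10^3 cells/well exposed to a concentration series for 72 h; fixed in 10% TCA 30 min at 4 °C, stained with 0.4% SRB in 1% acetic acid 30 min, dye dissolved in 10 mM Tris pH 10.0, absorbance at 515 nm. Viability relative to vehicle control; IC50 by non-linear regression; at least three experiments. A549-Pa is a paclitaxel-resistant A549 subline.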

The test system of data set [8] is A549. The experiment in a line: Antitumor activity against paclitaxel-resistant human A549 cells xenografted in athymic nu/nu BALB/c mouse assessed as inhibition of Ki-67 expression at 5 to 10 mg/kg, ip administered 35 days post-implantation 3 times a week by immunohistochemistry. Format: functional, organism-based. The procedure, abridged: (§3)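 Female athymic BALB/c nu/nu mice, six weeks old; 2 × 10^6 A549 or A549-Pa cells in 0.1 mL RPMI injected s.c. into right flank on day 0. Dosing began at 95–100 mm3 tumour volume: drug in 1% cremophore in PBS given i.p. three times weekly; controls got vehicle; five mice/group. Tumour volume tracked every 3–5 days; tumours excised and weighed at end; sections immunostained for Ki-67.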

Data set [9] has as its system A549. In words: Inhibition of AKT-mediated mTOR phosphorylation at Ser2448 residue in human A549 cells at 50 to 400 nM after 24 hrs by Western blot analysis. Format: cell-based. The procedure, abridged: as §2
Data set [10] deals with T1, ATP-dependent translocase ABCB1. In words: Inhibition of P-gp activity in human paclitaxel-resistant A549 cells potentiation of 5 uM gefitinib-induced cytotoxicity at 0.1 uM by SRB assay. In kind it is cell-based. To be noted: a549, 0.1 µM. The procedure, abridged:
as §1

Data set [11] deals with A549. In words: Inhibition of AKT phosphorylation at T308 residue in human A549 cells at 50 to 400 nM after 24 hrs by Western blot analysis. In kind it is cell-based. The procedure, abridged:
as §2

Data set [12] in a line: Inhibition of Wnt signaling in human A549 cells assessed as inhibition of […] expression after 24 hrs by Western blot analysis. Format: cell-based. The gist of the method: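 A549 cells were seeded at 3 × 10^5 per 60 mm dish, grown 24 h, then given graded compound concentrations for 24 h. Lysis was in boiling SDS buffer, with BCA protein assay. 25–50 µg per lane was run on 8–15% SDS-PAGE and blotted to PVDF. Primary antibodies (1:1000–1:2000) went on overnight at 4 °C, then secondary and ECL read-out.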

Data set [13] has as its system A549. The experiment in a line: Effect on CDK2 protein expression at G0/G1 phase in human A549 cells at 50 to 400 nM after 24 hrs by Western blot analysis. Format: functional, cell-based. The procedure, abridged: as §2
Data set [14] deals with A549. In words: Inhibition of AKT/c-myc signaling in human A549 cells assessed as reduction in phospho-Rb level at 50 to 400 nM after 24 hrs by Western blot analysis. In kind it is cell-based. The procedure, abridged: as §2
Data set [15] has as its system A549. In words: Cell cycle arrest in human A549 cells assessed as accumulation at G2/M phase at 100 nM after 24 hrs by flow cytometry (reference value: 22.84 %). Format: functional.
The target in data set [16] is T1, ATP-dependent translocase ABCB1. In words: Inhibition of P-gp activity in human […] A549 cells potentiation of 10 uM paclitaxel-induced cytotoxicity at 0.2 uM by SRB assay. In kind it is cell-based. To be noted: a549, 0.2 µM.
Data set [17] deals with A549. In words: Cell cycle arrest in human A549 cells assessed as accumulation at G0/G1 phase at 200 nM after 24 hrs by flow cytometry (reference value: 62.38 %). Format: functional.
Data set [18] concerns A549. The experiment in a line: Inhibition of AKT/c-myc signaling in human A549 cells assessed as reduction in cyclin E protein expression at 50 to 400 nM after 24 hrs by Western blot analysis. In kind it is cell-based. The gist of the method: as §2
The target in data set [19] is T1, ATP-dependent translocase ABCB1. The experiment in a line: Inhibition of P-gp activity in human paclitaxel-resistant A549 cells assessed as rhodamine 123 accumulation at 50 nM after 72 hrs by FACS analysis (reference value: 14.4 %). In kind it is cell-based. On the set-up: scale not given: the % may be the effect or the level left. To be noted: a549, 72 h, 0.05 µM.

Data set [20] relates to A549. In words: Antitumor activity against human A549 cells xenografted in athymic nu/nu BALB/c mouse assessed as inhibition of tumor growth at 10 mg/kg, ip administered 35 days post-implantation 3 times a week relative to control. Format: functional. The conditions noted are these: 840 h, route intraperitoneal, read-out: TGI. The gist of the method:
as §3

Data set [21] has as its system A549. The experiment in a line: Inhibition of AKT/mTOR signaling in human A549 cells assessed as inhibition of eIF4E phosphorylation at 50 to 400 nM after 24 hrs by Western blot analysis. In kind it is cell-based. The procedure, abridged:
as §2

T1 sequence (P08183 whole entry): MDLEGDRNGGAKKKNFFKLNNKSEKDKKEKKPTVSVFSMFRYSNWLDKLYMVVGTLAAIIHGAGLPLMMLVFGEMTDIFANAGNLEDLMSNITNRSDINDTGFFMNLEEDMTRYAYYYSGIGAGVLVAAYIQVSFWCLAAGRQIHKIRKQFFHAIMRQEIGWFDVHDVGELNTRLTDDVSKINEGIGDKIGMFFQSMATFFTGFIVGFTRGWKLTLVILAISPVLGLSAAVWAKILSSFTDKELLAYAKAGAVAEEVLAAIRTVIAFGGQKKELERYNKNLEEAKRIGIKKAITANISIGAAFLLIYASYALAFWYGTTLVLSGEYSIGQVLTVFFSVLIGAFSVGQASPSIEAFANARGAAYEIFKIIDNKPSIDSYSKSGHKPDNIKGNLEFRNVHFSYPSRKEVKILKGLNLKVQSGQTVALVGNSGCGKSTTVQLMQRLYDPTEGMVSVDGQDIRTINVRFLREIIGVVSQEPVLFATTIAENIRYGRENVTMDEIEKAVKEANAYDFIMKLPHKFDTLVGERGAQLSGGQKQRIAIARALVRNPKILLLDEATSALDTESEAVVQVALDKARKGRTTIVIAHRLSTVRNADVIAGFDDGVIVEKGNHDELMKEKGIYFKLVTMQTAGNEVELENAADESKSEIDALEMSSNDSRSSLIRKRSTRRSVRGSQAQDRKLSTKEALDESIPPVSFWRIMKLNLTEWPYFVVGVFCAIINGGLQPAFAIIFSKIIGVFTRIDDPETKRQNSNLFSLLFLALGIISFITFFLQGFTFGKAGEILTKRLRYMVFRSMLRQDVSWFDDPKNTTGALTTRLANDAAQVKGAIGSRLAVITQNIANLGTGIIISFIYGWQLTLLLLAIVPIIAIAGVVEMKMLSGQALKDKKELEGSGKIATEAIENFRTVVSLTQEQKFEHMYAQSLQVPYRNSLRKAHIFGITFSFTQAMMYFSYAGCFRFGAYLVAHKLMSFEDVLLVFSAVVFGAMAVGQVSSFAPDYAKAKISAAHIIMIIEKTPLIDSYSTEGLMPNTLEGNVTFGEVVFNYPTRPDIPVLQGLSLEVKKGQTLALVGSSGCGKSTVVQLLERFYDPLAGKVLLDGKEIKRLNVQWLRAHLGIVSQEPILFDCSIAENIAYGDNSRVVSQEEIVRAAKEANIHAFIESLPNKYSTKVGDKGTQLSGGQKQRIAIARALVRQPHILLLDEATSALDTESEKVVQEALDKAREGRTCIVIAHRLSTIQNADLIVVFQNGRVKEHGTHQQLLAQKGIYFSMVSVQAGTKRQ

In the case of `COc1ccc2c3c(c4cc(OC)c(OC)cc4c2c1)C[C@@]1(CO)CCCN1C3`, the inhibition result in [1] and in [12] was “Dose-dependent effect” each time. The Activity in the data set on A549 [2] came to 68.38%; with A549 [4] it was 1.21%; in the data set with A549 [15] it was 18.53%; in the data set with A549 [17], 69.43%; in [19], 28.7%. Moreover, the “fractional inhibitory concentration index (FICI)” value stood at 0.413 in data set [3], 0.653 in data set [5], 0.523 in data set [10] and 1.002 in [16]. Besides, the result in the data set with A549 [6] was Active. The inhibition entry in the data set with A549 [7], with A549 [8], with A549 [9], in the data set on A549 [11], with A549 [14] and with A549 [18] was “Active” throughout. The inhibition entry in the data set on A549 [21] is “Active”. This compound gave a pIC50 in the data set with HCT-15 of 6.80. For the same compound, in the data set with A549 [13], the result was inactive. The inhibition in vivo at 10 mg/kg with A549 [20] was 60.7%.
